Assays:
[1] = tested on: C. albicans (strain SC5314); assay: Antifungal activity; type: cell-based
Procedure, shortened: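 SC5314 from −80 °C glycerol stock streaked on YM agar (37 °C, 48 h); colonies cultured in glucose–salt–biotin medium, pH 7.1, at 25 °C for 18 h (also printed as 30 °C, 24–36 h). Diluted to 1 × 10^5–1 × 10^6 cells/mL in GSB over test compound in DMSO (1 μL per 100 μL). Alamar Blue added after 24 h; MIC from absorbance-maximum shift 570→600 nm. Amphotericin B, itraconazole controls.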

[2] = molecular target: T1, C. glabrata DHFR (CgDHFR) (Candida glabrata, UniProt Q6FPH0); assay: DHFR enzyme inhibition; type: biochemical
T1 sequence (Q6FPH0 1-217): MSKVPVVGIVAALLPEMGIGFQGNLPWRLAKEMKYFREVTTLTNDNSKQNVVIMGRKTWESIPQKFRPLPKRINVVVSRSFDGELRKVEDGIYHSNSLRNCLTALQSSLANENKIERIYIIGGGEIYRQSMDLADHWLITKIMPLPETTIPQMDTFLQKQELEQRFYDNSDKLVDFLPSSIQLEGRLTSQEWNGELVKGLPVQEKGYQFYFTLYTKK

| Structure (SMILES) | MIC C. albicans in the presence of 0.01% Triton X-100 [1] | IC50 [2] |
| --- | --- | --- |
| CCc1nc(N)nc(N)c1C#CC(C)c1ccc(-c2ccc(C)cc2)nc1 (stereo not drawn) [Compound 47, 6-Ethyl-5-[3-(6-p-tolyl-pyridin-3-yl)-but-1-ynyl]-pyrimidine-2,4-diamine] | not significantly changed |  |
| CCc1nc(N)nc(N)c1C#CC(C)c1cc(OC)cc(-c2ccncc2)c1 (stereo not drawn) [Compound 1] |  | 89 nM |
| COc1ccc(-c2ccccc2)cc1C(C)C#Cc1c(C)nc(N)nc1N (stereo not drawn) [Compound 2] | do inhibit the growth of C. albicans |  |
